In PubChem BioAssay AID504382 (The Scripps Research Institute Molecular Screening Center, 2011):
Out of some 2,500 compounds screened, about 460 (18%) were called active. These entries were drawn from the full list. A number with no mark means an inactive call.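 The calls were made as follows: active = mean activation above a cutoff of low control average plus 3 SD from the earlier screen (cut at about 12% in these data); inactive = the rest.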

test: IANBD-channel fluorescence artefacts in buffer – biochemical, artefact control for cardiac RTF calcium sensitizer project, confirmation (AID 504382); settings: IANBD fluorescence interference counterscreen, EC20 Ca2+, at 7.2 µM, active compounds read high, scaled: EC20 calcium 0, EC100 calcium 100
In short: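 Technique: fluorescence, 480/540 nm / Medium: MOPS-based buffer with KCl, MgCl2, EGTA, NTA, DTT, pH 7.2 / Probe or stimulus: calcium at EC20 level, 0.472 mM final / Repeats: triplicate wells per compound / Times: 15 min compound exposure at 25 °C / Measure: compound fluorescence interference relative to control well signal range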

| Structure (SMILES) | fluorescence artifact activation |
| --- | --- |
| CCOc1ccccc1N1CCN(CC(=O)c2c(N)n(C)c(=O)n(C)c2=O)CC1 | 2.53% |
| Fc1ccc(OCc2nnc(SCCN3CCOCC3)o2)cc1 | -0.06% |
| Cc1nn(C)c(C(=O)N2CCc3ccccc32)c1Br | 23.4% (active) |
| COCCCN(C(=O)c1cccnc1SC)c1c(N)n(Cc2ccccc2)c(=O)[nH]c1=O | 15.1% (active) |
| CCCN1CC=C2C(C#N)=C(N)C(C#N)(C#N)C(c3cccc(OC)c3OC)C2C1 (centres undefined) | 0.1% |
| COc1ccccc1N1CCN(C(=O)c2ccc(Cn3c(=O)[nH]c4ccsc4c3=O)cc2)CC1 | 51.1% (active) |
| CCCc1ccc(OCc2ccc(C(=O)NN)o2)c(OC)c1 | -0.08% |
| O=c1c2ccccc2nc(SCc2nc(-c3ccccc3)no2)n1-c1ccc(F)cc1 | 0.14% |
| COc1ccc(CNC(=O)C(C#N)c2nc3ccccc3nc2N2CCCC2)cc1 (centres undefined) | -0.08% |
| COC1=C/C(=C/c2c(N)n3c(nc2=O)sc2cc(S(C)(=O)=O)ccc23)C=CC1=O | 0.11% |
| CC(=O)C1=C(C)N(CC2CC2)C(=O)N[C@H]1c1ccc(Br)cc1 | 36.6% (active) |
| CN1CCN(c2ccc(-c3cccc(NC(=O)COc4ccccc4)c3)nn2)CC1 | 9.37% |
| Cc1onc(-c2ccccc2)c1C(=O)Nc1nc(-c2cc(F)ccc2F)cs1 | 0.13% |
| COC(=O)CCCCCN1C(=O)/C(=C\c2ccncc2)SC1=S | -0.01% |
| NS(=O)(=O)c1ccc(NCc2c(F)cccc2Cl)cc1 | 24.7% (active) |
| CC(=O)N1CCc2c(sc(NC(=O)C3CCCN3S(=O)(=O)c3cccs3)c2C(N)=O)C1 (centres undefined) | 9.49% |
| O=C(COC(=O)Cn1cnc2ccccc21)Nc1cccc2c1C(=O)c1ccccc1C2=O | 5.29% |
| O=C(N/N=C/c1c(O)n(-c2ccc(Cl)cn2)c(=O)c2ccccc12)c1ccncc1 | 0.02% |
| C[C@H](CO)N1C[C@H](C)[C@@H](CN(C)Cc2ccncc2)Oc2c(NS(=O)(=O)c3ccc(F)cc3)cccc2C1=O | 0.19% |
| O=C(O)C1=C[C@H](c2ccccc2)C[C@H](OCc2ccc(CO)cc2)O1 | 0.07% |
| O=C(COC(=O)C1CCC(=O)N1)Nc1ccc(Oc2ccccc2)cc1 (centres undefined) | 0.14% |
| COc1cc(OC)c(C(=O)NC2CCCCCC2)cc1OC | -0.01% |
| CCOC(=O)NC1(C(F)(F)F)C(=O)NC(C)=C1C(=O)OC (centres undefined) | 5.24% |
| S=C(NCCCN1CCOCC1)Nc1ccc(-c2nc3ccccc3[nH]2)cc1 | 0.17% |

| Structure (SMILES) | fluorescence artifact activation |
| --- | --- |
| COc1ccc(C2C(C#N)=C(N)SC(N)=C2C#N)cc1OC | 0.15% |
| C/C(Cn1cnc([N+](=O)[O-])n1)=N\NC(=O)c1cccc(F)c1 | 0.05% |
| CCN1C(=O)/C(=C/N2CCc3ccccc32)SC1=S | 12.6% (active) |
| COc1ccc(OC)c(C2C3CN(C(C)C)CC=C3C(C#N)=C(N)C2(C#N)C#N)c1 (centres undefined) | 1.64% |
| Cc1cc(/C=C2/C(=O)N(C)C(=S)N2C)ccc1N1CCCC1 | 23.6% (active) |
| COc1ccc(C2C(C#N)=C(N)N(c3cccnc3)C3=C2C(=O)CCC3)cc1Cn1cc([N+](=O)[O-])cn1 (centres undefined) | 4.77% |
| CCOCCCNC(=S)NCCCNc1nc2c(C)cc(C)cc2cc1C#N | 0.14% |
| CCOC(=O)c1ccc(-c2c(-c3ccc4c(c3)OCO4)noc2C)cc1F | 0.96% |
| O=C(O)c1cccc2c1-c1c(cccc1[N+](=O)[O-])C2 | 706% (active) |
| Cc1ccc(CNC(=O)c2ccc(S(=O)(=O)N3CCCCC3)cc2)cc1 | -0.06% |
| CCCCN1C(=O)/C(=C/C=C2\SCCN2C)SC1=S | 0% |
| O=C1N/C(=C\c2ccsc2)C(=O)N1Cc1ccc(F)cc1 | 0.11% |
| C=CCOc1ccc(C2C(C(=O)c3cccs3)=C(O)C(=O)N2c2nnc(C)s2)cc1 (centres undefined) | 0.1% |
| CC1(C)CC(=O)C(CC2CCCCC2=O)C(=O)C1 (centres undefined) | 0.76% |
| O=C1c2ccccc2C(=O)N1c1ccc(Cc2ccncc2)cc1 | 5.28% |
| CC(C)(C)c1ccc(C(=O)Nc2cccc3ncccc23)cc1 | 0.15% |
| CSc1ccc(C2C(C(=O)c3ccco3)=C(O)C(=O)N2c2nnc(SC)s2)cc1 (centres undefined) | 7.57% |
| Cc1cc(C)c2c(=O)n(-c3ccccc3)[nH]c2n1 | 0.96% |
| CCC12CN3CCN(CC(C3)/C1=N\NC(=O)Nc1ccccc1)C2 | -0.04% |
| O=C(Nc1ccccc1OC(=O)c1ccccc1)c1ccccc1 | 45% (active) |
| COc1ccc(C2C(C(=O)c3cccs3)=C(O)C(=O)N2c2nnc(C)s2)cc1OC (centres undefined) | 0.77% |
| CSCCC(NC(=O)c1ccc(Cl)cc1)C(=O)OCC(=O)c1ccc[nH]1 (centres undefined) | 0.05% |
| COc1ccccc1Nc1ncc(C(=O)N2CCC(C(N)=O)CC2)c2ccccc12 | -0.02% |
| COc1ccc2nc3ccccc3nc2c1NC(=O)c1ccc(Br)cc1 | 59.2% (active) |

| Structure (SMILES) | fluorescence artifact activation |
| --- | --- |
| COc1cc(-c2c(-c3ccc4c(c3)OCO4)noc2C)ccc1F | 6.28% |
| Cc1ccccc1N=Cc1cc2c(cc1O)OC(N)=C(C#N)C2c1ccccc1 (centres undefined) | 0.04% |
| CC1C/C(=C/c2cccn2C)C(=O)/C(=C/c2cccn2C)C1 (centres undefined) | 0.08% |
| COc1ccc(/C=c2\s/c(=C/C(=O)c3ccc(C)cc3)[nH]c2=O)c(OC)c1 | 0.16% |
| Oc1ccc2ccc3cccc[n+]3c2c1 | 12.9% (active) |
| Cc1ccsc1C1C=C(c2cccc(Br)c2)Nc2ncnn21 (centres undefined) | -0.01% |
| CCn1cc(Cl)c(C(=O)NNC(=O)CCn2cc([N+](=O)[O-])cn2)n1 | -0.04% |
| CN1CCN(S(=O)(=O)c2cccc(C(=O)Oc3cccc(Br)c3)c2)CC1 | 0.74% |
| CCc1ccccc1NC(=O)COc1ccc2c(=O)c(Oc3cc(C)ccc3C)coc2c1 | 664% (active) |
| CN1CCS/C1=C\C=C1/SC(=S)N(CC(=O)O)C1=O | -0.02% |
| COC(=O)c1ccc(S(=O)(=O)N(CCO)Cc2ccccc2)n1C | -0.01% |
| CCCNC(=O)Cn1c(=O)/c(=C\c2ccc(-c3ccc([N+](=O)[O-])cc3)o2)s/c1=C\C(=O)C(C)(C)C | 8.2% |
| COC(=O)c1sccc1Oc1ccc(Cl)cc1N1C(=O)CCC1=O | 0.03% |
| COc1ccc(-c2ccc(C3C(C#N)=C(N)Oc4n[nH]c(C)c43)o2)cc1 (centres undefined) | 14.3% (active) |
| CC1=NN(c2ccc(C)c(C)c2)C(=O)/C1=C/c1ccc2c(c1)n(C)c(=O)n2C | 16.1% (active) |
| Cc1c(C(=O)NCc2ccco2)cccc1[N+](=O)[O-] | 4.18% |
| CCc1cccc2cc3c(N)c(C(=O)Nc4ccc(S(=O)(=O)N5CCCC5)cc4)sc3nc12 | 6.55% |
| O=C(CCC1CCCN(C(=O)C2=CCCC2)C1)N1CCN(c2ccccn2)CC1 (centres undefined) | -0.04% |
| COc1cc(/C=C/C(=O)CC(=O)/C=C/c2ccc(O)c(OC)c2)ccc1O | 0.15% |
| CCC(=O)Nc1ccc2oc(-c3cccnc3)nc2c1 | 77.1% (active) |
| CCC1(CC)C(=O)Nc2ccccc21 | -0.02% |
| COCCN1C(=O)/C(=C/c2ccc(N3CCCC3)cc2C)SC1=S | 0.17% |
| Cc1ccc(C)c(NC(=O)CCN2CCOCC2)c1 | -0.02% |
| C=CCn1c(C)cc(-c2csc(N)n2)c1C | 2.95% |

| Structure (SMILES) | fluorescence artifact activation |
| --- | --- |
| Cc1c(/C=N/O)c2ccccn2c1C=O | 0.97% |
| CCC/C(C#Cc1ccc(N(C)C)cc1)=C1/c2ccccc2C(=O)N1c1ccccc1 | 17.9% (active) |
| Cn1cc(/C=C/c2cc[n+](C)cc2)c2cc(Cl)ccc21 | 0.1% |
| Cc1cccc(N2CCN(C(=O)Cn3nc(Cc4ccncc4)c4ccccc4c3=O)CC2)c1C | 4.88% |
| Cc1cc(Br)c2c(c1)C(O)(N1CCCCC1C)C(=O)N2 (centres undefined) | 1.99% |
| CC(C(=O)O)N1C(=O)/C(=C/c2cccn2C)SC1=S (centres undefined) | 6.16% |
| Nc1ccc(S(N)(=O)=O)cc1N | 196% (active) |
| CN(C)c1ccc(/C=C2\C(=N)N3N=C(CC(=O)N4CCCCC4)SC3=NC2=O)cc1 | 11.2% |
| COc1ccc(NC(=O)CSc2nncc3ccccc23)cc1 | 0.15% |
| CCOC(=O)c1sc2nc(C)nc(SCC(=O)NC3CCS(=O)(=O)C3)c2c1C (centres undefined) | 8.03% |
| COc1ccc(NC(=O)/C(C#N)=C\c2ccc(N3CCOCC3)o2)cc1 | 8.28% |
| COC(=O)c1ccc(CSc2nnc(NCc3ccccc3)s2)o1 | 4.53% |
| COc1ccc2cc(CN(CC3CCCO3)C(=S)NCc3ccco3)c(=O)[nH]c2c1 (centres undefined) | 0.1% |
| COc1ccc(C2=NN(C(=O)COC(=O)c3ccc(NC(=O)CC#N)cc3)C(c3ccco3)C2)cc1 (centres undefined) | 2.58% |
| CCOC(=O)c1cccc(NC(=O)CSc2nc(N)cc(N)n2)c1 | -0.04% |
| Brc1ccc(-c2cn3nc4c(nc3n2)CCCC4)cc1 | 3.81% |
| C#CCN1c2ccccc2Sc2cccnc21 | 0.15% |
| COc1cc(OC)c(OC)cc1/C=C1\Oc2cc(OCC(=O)N3Cc4ccccc4C[C@H]3C(=O)O)ccc2C1=O | -0.01% |
| Cn1cccc1/C=C1\CCC/C(=C\c2cccn2C)C1=O | 0.94% |
| CC(=O)c1cccc(-n2c(CCC(=O)O)ccc2-c2ccccc2)c1 | 0.06% |
| O=C1CCc2cc(S(=O)(=O)NC3CCCCC3)ccc2N1 | -0.07% |
| CC1(OC(=O)CCc2ccccc2)C(=O)C=C2C=C(c3ccc(C#N)cc3)N(C3CCCC3)C=C2C1=O (centres undefined) | -0.06% |
